Measurements published in ChEMBL document CHEMBL1149082, “Discovery of novel thieno[2,3-d]pyrimidin-4-yl hydrazone-based inhibitors of Cyclin D1-CDK4: synthesis, biological evaluation, and structure-activity relationships” (Bioorg Med Chem Lett, 2009).
Values after ≈ are worked out from the molar mass of the structure shown. Active and inactive are the calls of the source. The rule behind the calls is not given here.

Experiments:
[1] = target: Cyclin-dependent kinase 2 (Homo sapiens, UniProt P24941); assay: Inhibition of CDK2-mediated retinoblastoma protein phosphorylation by dose-response curve analysis
How it was run: (§1)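 Kinase assay read as Rb phosphorylation by cyclin D1-CDK4 or cyclin E-CDK2. IC50 is the concentration (μg/mL) giving 50% inhibition of Rb phosphorylation, read from the dose-response curve. Values are means of at least two determinations.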

[2] = target: T1, Cyclin-dependent kinase 4 (Homo sapiens, UniProt P11802); assay: Inhibition of CDK4-mediated retinoblastoma protein phosphorylation by dose-response curve analysis; how it was run: as §1
[3] = tested on: HCT-116; assay: Antiproliferative activity against human HCT116 cells by dose-response curve analysis; type: functional, cell-based
How it was run: (§2)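 Cell growth inhibition measured from dose-response curves at ten concentrations. IC50 is the concentration giving 50% growth inhibition, read from these curves.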

[4] = tested on: PC-6; assay: Antiproliferative activity against human PC6 cells by dose-response curve analysis; type: functional, cell-based; how it was run: as §2
[5] = target: T1, Cyclin-dependent kinase 4; assay: Inhibition of CDK4-mediated retinoblastoma protein phosphorylation up to 20 ug/mL by dose-response curve analysis
[6] = Aqueous solubility in water; type: physicochemical
[7] = tested on: MKN-28; assay: Antiproliferative activity against human MKN28 cells by MTT assay; type: functional, cell-based; how it was run: as §2
[8] = tested on: HCT-116; assay: Antiproliferative activity against docetaxal-resistant human HCT116 cells by MTT assay; type: functional, cell-based; how it was run: as §2
[9] = tested on: P388; assay: Antiproliferative activity against mouse P388 cells by MTT assay; type: functional, cell-based; how it was run: as §2
[10] = tested on: MDA-MB-231; assay: Antiproliferative activity against human MDA-MB-231 cells by MTT assay; type: functional, cell-based; how it was run: as §2
[11] = tested on: WiDr; assay: Antiproliferative activity against human WiDr cells by MTT assay; type: functional, cell-based; how it was run: as §2
[12] = tested on: MDA-MB-468; assay: Antiproliferative activity against human MDA-MB-468 cells by MTT assay; type: functional, cell-based; how it was run: as §2
[13] = tested on: DLD-1; assay: Antiproliferative activity against human DLD1 cells by MTT assay; type: functional, cell-based; how it was run: as §2
[14] = tested on: HCT-116; assay: Antiproliferative activity against SN2-3-resistant human HCT116 cells by MTT assay; type: functional, cell-based; how it was run: as §2
[15] = Antiproliferative activity against mouse B16-BL6 cells by MTT assay; type: functional, cell-based; how it was run: as §2
[16] = tested on: HCT-116; assay: Cell cycle arrest in human HCT116 cells assessed as increase in accumulation at G1 phase after 16 hrs by FACS analysis; type: functional, cell-based
How it was run: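 HCT116 cells exposed to test compound at various concentrations for 16 hr, then collected. DNA content measured by flow cytometry to assign G1, S and G2/M fractions.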

Compound | IC50 [1] | IC50 [2] | IC50 [4] | other results
CCc1cc2c(N/N=C\c3cccs3)nc(C)nc2s1 | > 66.1 µM | > 66.1 µM |  | 
CC(C)(C)c1cc2c(N/N=C\c3cccc(CO)n3)ncnc2s1 | 6.15 µM | 1.03 µM | 0.034 µg/mL (≈ 0.0996 µM) | IC50 [3]: 0.039 µg/mL (≈ 0.114 µM)
C(=N/Nc1ncnc2sc3c(c12)CCCC3)/c1cccs1 | > 63.6 µM | > 63.6 µM |  | 
CCc1cc2c(N/N=C\c3cccs3)nc(-c3ccccc3)nc2s1 | > 54.9 µM | > 54.9 µM |  | 
C(=N/Nc1ncnc2sc(Cc3ccccc3)cc12)/c1cccs1 | 18.5 µM | > 57.1 µM |  | Activity [5]: inactive
CCc1cc2c(N/N=C\C3CC3)ncnc2s1 | 16.6 µM | 13 µM |  | 
C/C(=N/Nc1ncnc2sc(C(C)C)cc12)c1cccs1 | 28.1 µM | 8.85 µM |  | 
CCc1cc2c(N/N=C\C(C)(C)C)ncnc2s1 | 14.5 µM | 16.8 µM | 1.55 µg/mL (≈ 5.91 µM) | IC50 [3]: 1.66 µg/mL (≈ 6.33 µM)
CC(C)c1cc2c(N/N=C\c3cccs3)ncnc2s1 | 1.16 µM | 0.165 µM |  | solubility [6]: < 0.1 µg/mL
CNCc1cccc(/C=N\Nc2ncnc3sc(C(C)(C)C)cc23)n1 | 20 µM | 0.705 µM | 0.189 µg/mL (≈ 0.533 µM) | IC50 [3]: 0.185 µg/mL (≈ 0.522 µM); IC50 [7]: 0.686 µg/mL (≈ 1.94 µM); IC50 [8]: 0.29 µg/mL (≈ 0.818 µM); IC50 [9]: 0.131 µg/mL (≈ 0.37 µM); IC50 [10]: 0.279 µg/mL (≈ 0.787 µM); IC50 [11]: 0.263 µg/mL (≈ 0.742 µM); IC50 [12]: 0.159 µg/mL (≈ 0.449 µM); IC50 [13]: 0.221 µg/mL (≈ 0.623 µM); IC50 [14]: 0.269 µg/mL (≈ 0.759 µM); IC50 [15]: 0.379 µg/mL (≈ 1.07 µM)
CC(C)c1cc2c(N/N=C\c3ccccc3)ncnc2s1 | 2.97 µM | 1.59 µM | 0.651 µg/mL (≈ 2.2 µM) | 
CN(C)Cc1cccc(/C=N\Nc2ncnc3sc(C(C)(C)C)cc23)n1 | 3.8 µM | 0.152 µM | 0.381 µg/mL (≈ 1.03 µM) | IC50 [3]: 0.429 µg/mL (≈ 1.16 µM); Activity [16]: Dose-dependent effect; IC50 [7]: 1.39 µg/mL (≈ 3.77 µM); IC50 [8]: 0.973 µg/mL (≈ 2.64 µM); IC50 [9]: 0.37 µg/mL (≈ 1 µM); solubility [6]: 44 µg/mL (≈ 119 µM); IC50 [10]: 0.919 µg/mL (≈ 2.49 µM); IC50 [11]: 0.889 µg/mL (≈ 2.41 µM); IC50 [12]: 0.315 µg/mL (≈ 0.855 µM); IC50 [13]: 0.506 µg/mL (≈ 1.37 µM); IC50 [14]: 0.755 µg/mL (≈ 2.05 µM); IC50 [15]: 1.09 µg/mL (≈ 2.96 µM)
Cc1csc2ncnc(N/N=C\c3cccs3)c12 | > 72.9 µM | > 72.9 µM |  | 
Cc1cc2c(N/N=C\c3cccs3)ncnc2s1 | 6.2 µM | 6.92 µM |  | 
